Experimental data: paper PMC7345411 (ACS Omega, 2020)
Several values for one entry are separate records, joined by “and”; a condition that tells them apart may be missing. Equal entries are not always repeated.

Assays:
SMMC7721 = assay: MTT cell proliferation inhibition assay; format: cell-based; settings: Homo sapiens, SMMC-7721, 72 h
[1] = Pharmacokinetics after oral administration in rats; format: in vivo, Sprague-Dawley rats; settings: 0.06 mmol/kg
HeLa = assay: MTT cell proliferation inhibition assay; format: cell-based; settings: Homo sapiens, 72 h
Acute toxicity study = format: in vivo; settings: for Nd (number of dead animals) / R (%) = Nd/Ni: Ni 10; for LD50: in vivo, acute toxicity
JEG3 = assay: MTT cell proliferation inhibition assay; format: cell-based; settings: Homo sapiens, JEG-3, 72 h
HCT116 = assay: MTT cell proliferation inhibition assay; format: cell-based; settings: Homo sapiens, HCT-116, 72 h
[2] = Solubility in water by UV-visible spectrophotometry; format: physicochemical
Hep G2 = assay: MTT cell proliferation inhibition assay; format: cell-based; settings: Homo sapiens, HepG2, 72 h
HCT116 tumor = assay: HCT116 xenograft tumor model in BALB/c nude mice; format: in vivo; settings: dose 0.036 mmol/kg/d, daily injection for 21 days
In short: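 Nude mice given 5 × 10^5 viable HCT116 cells subcutaneously in the right flank. Daily injections into the left hypogastrium for 21 days. Test compound at 0.006, 0.012 or 0.018 mmol/kg/d. Comparators: 5-FU 0.036 mmol/kg/d and an uncrystallised 3:1 mix (5-FU 0.036 + NCM 0.012 mmol/kg/d), plus blank control. Mice euthanised; tumours weighed and examined by H&E (×100). TGI = (mean control weight − mean treated weight)/mean control weight.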

[3] = Sprague-Dawley, rat, plasma, po
[4] = dose 122.2/0.86 (mg/kg)/(mmol/kg)
[5] = dose 133.4/1.03 (mg/kg)/(mmol/kg)
[6] = dose 158.5/1.22 (mg/kg)/(mmol/kg)

Structure (SMILES): O=c1[nH]cc(F)c(=O)[nH]1 [5-FU, 5-Fluorouracil]
- IC50 (SMMC7721): 18.9 µM
- AUC(0-inf) [1, 3]: 5.07 ± 0.104 µM·h
- AUC(0-t) [1, 3]: 4.93 ± 0.076 µM·h
- CL/F [1, 3]: 197 mL/min/kg
- Cmax [1, 3]: 7.99 ± 0.375 µM
- Tmax [1, 3]: 20 min
- half-life [1, 3]: 18.1 ± 3.72 min
- V1/F ([1]; oral, SD rats, n = 8): 2.783 ± 0.915 L/kg
- t1/2α ([1]; oral, SD rats, n = 8): 3.84 ± 0.78 min
- IC50 (HeLa): 7.96 µM
- probit (P + 5) (Acute toxicity study; [4]): 3.720
- Nd (number of dead animals) (Acute toxicity study; [4]): 1
- R (%) = Nd/Ni (Acute toxicity study; [4]): 10%
- probit (P + 5) (Acute toxicity study; [5]): 5.520
- Nd (number of dead animals) (Acute toxicity study; [5]): 7
- R (%) = Nd/Ni (Acute toxicity study; [5]): 70%
- probit (P + 5) (Acute toxicity study; [6]): 6.28
- Nd (number of dead animals) (Acute toxicity study; [6]): 9
- R (%) = Nd/Ni (Acute toxicity study; [6]): 90%
- LD50 (Acute toxicity study; LD50 95% confidence interval): 380 to 2630 µmol/kg
- LD50 (Acute toxicity study; LD50 (median lethal dose)): 1000 µmol/kg
- IC50 (JEG3): 2.18 µM
- IC50 (HCT116): 0.0325 µM
- solubility at 24 h [2]: 10500 µg/mL and 80000 µM
- IC50 (Hep G2): 3.86 µM
- TGI (tumor growth inhibition) (HCT116 tumor): 21.8%
- W̅ average tumor growth weight (HCT116 tumor): 0.65 ± 0.10 g
